# Results as given in ChEMBL document CHEMBL1131043, “Nucleosides and nucleotides. 175. Structural requirements of the sugar moiety for the antitumor activities of new nucleoside antimetabolites, 1-(3-C-ethynyl-beta-D-ribo-pentofuranosyl)cytosine and -uracil1” (J Med Chem, 1998).
# Experiments:
# L1210 = assay: Concentration required to inhibit 50% of murine leukemia L1210 cell growth was measured(in vitro) using MTT assay.; type: functional, cell-based, Mus musculus
# Summary of the method: (§1)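 Cells seeded at 2 × 10³/well, cultured with or without test nucleoside for 72 h, then 4 h further with MTT. Formazan dissolved in DMSO, OD read at 540 nm. % inhibition = [1 − OD sample/OD control] × 100; IC50 taken as concentration giving 50% growth inhibition. S-180 cytotoxicity run by the same method.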
# KB [1] = assay: Concentration required to inhibit 50% of human epidermoid KB cell growth was measured(in vitro) using MTT assay.; type: functional, cell-based; summary of the method: as §1
# Sarcoma-180 [2] = assay: Cytotoxicity against sarcoma -180 cells was measured by […].; type: functional, cell-based; conditions: Mus musculus; summary of the method: as §1
# Sarcoma-180 [3] = assay: Phosphorylation by uridine/cytidine kinase(UCK) from mouse sarcoma -180 ascites cells was measured.; type: functional
# Summary of the method: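 UCK partially purified from mouse Sarcoma-180 ascites cells (ammonium sulfate 30–50%, Sephacryl S-200, hydroxyapatite, DEAE-Sepharose). Reaction: 50 mM Tris-HCl pH 8.0, 10 mM ATP, 10 mM NaF, 5 mM MgCl2, 1 mg/mL BSA, 0.6 mM nucleoside, 37 °C, 15 min (Cyd, Urd) or 60 min (others), stopped by boiling. Tritiated nucleosides: 5'-monophosphate on PEI-cellulose TLC counted; unlabeled: substrate consumption by C18 HPLC at 270 nm. Duplicate means.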
# KB [4] = assay: The concentration required to inhibit 50% of human epidermoid KB cell growth was measured(in vitro) using MTT assay.; type: functional, cell-based; summary of the method: as §1
smiles,measurement,setting,value
C#CC[C@]1(O)[C@@H](CO)O[C@@H](n2ccc(=O)[nH]c2=O)[C@@H]1O,IC50,"L1210; Mus musculus, L1210",> 350 µM
same,IC50,"KB [1]; Homo sapiens, KB",> 350 µM
Nc1ccn([C@@H]2O[C@H](CO)[C@](O)(C3CC3)[C@H]2O)c(=O)n1,IC50,"L1210; Mus musculus, L1210",> 350 µM
same,IC50,"KB [1]; Homo sapiens, KB",> 350 µM
C#C[C@]1(O)[C@@H](CO)O[C@@H](n2ccc(=O)[nH]c2=O)[C@@H]1O,IC50,Sarcoma-180 [2],0.013 µM
same,IC50,L1210; l1210,> 350 µM
same,IC50,KB [1]; kb,> 350 µM
same,Phosphorylating activity,Sarcoma-180 [3],141 pmol/min/assay
CC#C[C@@]1(O)[C@@H](CO)O[C@@H](n2ccc(N)nc2=O)[C@@H]1O,IC50,Sarcoma-180 [2],13.9 µM
same,IC50,"L1210; Mus musculus, L1210",24.5 µM
same,IC50,"KB [1]; Homo sapiens, KB",14.6 µM
same,Phosphorylating activity,Sarcoma-180 [3],160 pmol/min/assay
C=C[C@@]1(O)[C@@H](CO)O[C@@H](n2ccc(=O)[nH]c2=O)[C@@H]1O,IC50,Sarcoma-180 [2],> 30 µM
same,IC50,"L1210; Mus musculus, L1210",148 µM
same,IC50,"KB [1]; Homo sapiens, KB",51.8 µM
same,Phosphorylating activity,Sarcoma-180 [3],9.3 pmol/min/assay
C#C[C@@H]1[C@@H](O)[C@H](n2ccc(=O)[nH]c2=O)O[C@@H]1CO,IC50,"L1210; Mus musculus, L1210",> 350 µM
same,IC50,"KB [1]; Homo sapiens, KB",> 350 µM
C#C[C@]1(O)[C@@H](CO)O[C@@H](n2ccc(N)nc2=O)[C@@H]1O,IC50,L1210; l1210,> 350 µM
same,IC50,KB [1]; kb,> 350 µM
C#C[C@H]1[C@@H](O)[C@H](n2ccc(=O)[nH]c2=O)O[C@@H]1CO,IC50,"L1210; Mus musculus, L1210",> 350 µM
same,IC50,"KB [1]; Homo sapiens, KB",> 350 µM
O=c1ccn([C@@H]2O[C@H](CO)[C@@H](O)[C@H]2O)c(=O)[nH]1 [URIDINE],Phosphorylating activity,Sarcoma-180 [3],755 pmol/min/assay
C#CC[C@@]1(O)[C@@H](CO)O[C@@H](n2ccc(=O)[nH]c2=O)[C@@H]1O,IC50,"L1210; Mus musculus, L1210",> 350 µM
same,IC50,KB [4],> 350 µM
Nc1ccn([C@@H]2O[C@H](CO)[C@@H](O)[C@H]2O)c(=O)n1 [CYTIDINE],Phosphorylating activity,Sarcoma-180 [3],812 pmol/min/assay
C#C[C@@]1(O)[C@H](O)[C@@H](CO)O[C@H]1n1ccc(N)nc1=O [2'-ETHYNYL-D-CYTIDINE],IC50,"L1210; Mus musculus, L1210",> 350 µM
same,IC50,"KB [1]; Homo sapiens, KB",> 350 µM
C#C[C@@H]1[C@@H](O)[C@H](n2ccc(N)nc2=O)O[C@@H]1CO,IC50,Sarcoma-180 [2],> 30 µM
same,IC50,"L1210; Mus musculus, L1210",> 350 µM
same,IC50,"KB [1]; Homo sapiens, KB",> 350 µM
same,Phosphorylating activity,Sarcoma-180 [3],6.9 pmol/min/assay
CCC#C[C@@]1(O)[C@@H](CO)O[C@@H](n2ccc(=O)[nH]c2=O)[C@@H]1O,IC50,"L1210; Mus musculus, L1210",338 µM
same,IC50,"KB [1]; Homo sapiens, KB",226 µM
CCC#C[C@@]1(O)[C@@H](CO)O[C@@H](n2ccc(N)nc2=O)[C@@H]1O,IC50,Sarcoma-180 [2],> 30 µM
same,IC50,"L1210; Mus musculus, L1210",129 µM
same,IC50,"KB [1]; Homo sapiens, KB",108 µM
same,Phosphorylating activity,Sarcoma-180 [3],0 pmol/min/assay
O=c1ccn([C@@H]2O[C@H](CO)[C@](O)(C3CC3)[C@H]2O)c(=O)[nH]1,IC50,"L1210; Mus musculus, L1210",> 350 µM
same,IC50,"KB [1]; Homo sapiens, KB",> 350 µM
CCC[C@@]1(O)[C@@H](CO)O[C@@H](n2ccc(=O)[nH]c2=O)[C@@H]1O,IC50,"L1210; Mus musculus, L1210",> 350 µM
same,IC50,"KB [1]; Homo sapiens, KB",> 350 µM
C#C[C@]1(O)[C@H](O)[C@@H](CO)O[C@H]1n1ccc(N)nc1=O,IC50,"L1210; Mus musculus, L1210",> 350 µM
same,IC50,"KB [1]; Homo sapiens, KB",> 350 µM
C#CC[C@]1(O)[C@@H](CO)O[C@@H](n2ccc(N)nc2=O)[C@@H]1O,IC50,"L1210; Mus musculus, L1210",> 350 µM
same,IC50,"KB [1]; Homo sapiens, KB",> 350 µM
CC#C[C@@]1(O)[C@@H](CO)O[C@@H](n2ccc(=O)[nH]c2=O)[C@@H]1O,IC50,"L1210; Mus musculus, L1210",354 µM
same,IC50,"KB [1]; Homo sapiens, KB",70.8 µM
C#CC[C@@]1(O)[C@@H](CO)O[C@@H](n2ccc(N)nc2=O)[C@@H]1O,IC50,"L1210; Mus musculus, L1210",> 350 µM
same,IC50,"KB [1]; Homo sapiens, KB",> 350 µM
CC[C@@]1(O)[C@@H](CO)O[C@@H](n2ccc(N)nc2=O)[C@@H]1O,IC50,Sarcoma-180 [2],> 30 µM
same,IC50,"L1210; Mus musculus, L1210",269 µM
same,IC50,"KB [1]; Homo sapiens, KB",258 µM
same,Phosphorylating activity,Sarcoma-180 [3],0 pmol/min/assay
C=C[C@@]1(O)[C@@H](CO)O[C@@H](n2ccc(N)nc2=O)[C@@H]1O,IC50,Sarcoma-180 [2],> 30 µM
same,IC50,"L1210; Mus musculus, L1210",60.8 µM
same,IC50,"KB [1]; Homo sapiens, KB",74.3 µM
same,Phosphorylating activity,Sarcoma-180 [3],0 pmol/min/assay
